Laboratory results as given in ChEMBL document CHEMBL5653605, “Reduced VEGF production, angiogenesis, and vascular regrowth contribute to the antitumor properties of dual mTORC1/mTORC2 inhibitors” (Cancer Res, 2011).
Active and inactive are the calls of the source. The calls are words filed in the database; no cut-off is given here.

What was measured:
[1] = system: NCI-H292; test: Antitumor activity against human NCI-H292 cells xenografted in nu/nu CD-1 mouse assessed as tumor growth inhibition at 40 mg/kg qd administered for 21 days and measured twice weekly relative to control; format: functional; conditions: NCI-H292, 504 h, time 21 day, read-out: TGI
Outline: (§1)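 Xenograft combination study: H292 or Ovar-5 cells implanted s.c. in the right flank of nu/nu CD-1 mice. Ovar-5 cells grown in RPMI with 10% serum and 1% L-glutamine. […] Tumor growth followed, with growth inhibition reported as median TGI over the dosing period.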

[2] = system: NCI-H292; test: Antitumor activity against human NCI-H292 cells xenografted in nu/nu CD-1 mouse assessed as tumor growth inhibition at 40 mg/kg qd administered for 21 days in presence of OSI-027 and measured twice weekly relative to control; format: functional; conditions: NCI-H292, 504 h, time 21 day, read-out: TGI; outline: as §1
[3] = system: NCI-H292; test: Antitumor activity against human NCI-H292 cells xenografted in nu/nu CD-1 mouse assessed as maximal tumor regression at 40 mg/kg qd administered for 21 days in presence of OSI-027 and measured twice weekly relative to control; format: functional; conditions: time 21 day
[4] = system: OVCAR-5; test: Antitumor activity against human OVCAR-5 cells xenografted in nu/nu CD-1 mouse assessed as tumor growth inhibition at 40 mg/kg qd administered for 14 days and measured twice weekly relative to control; format: functional; conditions: OVCAR-5, 336 h, time 14 day, read-out: TGI; outline: as §1
[5] = system: OVCAR-5; test: Antitumor activity against human OVCAR-5 cells xenografted in nu/nu CD-1 mouse assessed as tumor growth inhibition at 40 mg/kg qd administered for 14 days in presence of OSI-027 and measured twice weekly relative to control; format: functional; conditions: OVCAR-5, 336 h, time 14 day, read-out: TGI; outline: as §1
[6] = system: OVCAR-5; test: Antitumor activity against human OVCAR-5 cells xenografted in nu/nu CD-1 mouse assessed as maximal tumor regression at 40 mg/kg qd administered for 14 days in presence of OSI-027 and measured twice weekly relative to control; format: functional; conditions: time 14 day
[7] = molecular target: mTORC1 (Homo sapiens, UniProt P42345); test: Competitive inhibition of mTORC1 immunoprecipitated from human HeLa cells using His-tagged 4E-BP1 as substrate incubated for 30 mins in presence of ATP by chemiluminescence based ELISA
Outline: (§2)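 Native mTORC1 or mTORC2 complex immunoprecipitated from HeLa lysates; kinase reaction run at 1 mM ATP.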

[8] = molecular target: mTORC2 (Homo sapiens, UniProt P42345); test: Competitive inhibition of mTORC2 immunoprecipitated from human HeLa cells using His-tagged 4E-BP1 as substrate incubated for 30 mins in presence of ATP by chemiluminescence based ELISA; outline: as §2
[9] = molecular target: T1, Serine/threonine-protein kinase mTOR (Homo sapiens, UniProt P42345); test: Inhibition of mTOR (unknown origin)
[10] = molecular target: Phosphatidylinositol 4,5-bisphosphate 3-kinase catalytic subunit beta isoform (Homo sapiens, UniProt P42338); test: Inhibition of PI3Kbeta (unknown origin) in presence of ATP by HTRF assay
Outline: (§3)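 PI3K activity by HTRF assay at […] ATP.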

[11] = molecular target: Phosphatidylinositol 4,5-bisphosphate 3-kinase catalytic subunit gamma isoform (Homo sapiens, UniProt P48736); test: Inhibition of PI3Kgamma (unknown origin) in presence of ATP by HTRF assay; outline: as §3
[12] = molecular target: RAC-alpha serine/threonine-protein kinase (Homo sapiens) (UniProt P31749); test: Inhibition of AKT phosphorylation at Ser 473 site in serum deprived/insulin stimulated human OVCAR-3 cells harboring PTEN and wild type PI3K preincubated for 2 hrs followed by insulin stimulation and measured immediately by Western blot analysis; format: cell-based; conditions: dose 0.001-10 µM
[13] = molecular target: Proline-rich AKT1 substrate 1 (Homo sapiens) (UniProt Q96B36); test: Inhibition of PRAS40 phosphorylation at Ser 246 residue in serum deprived/insulin stimulated human OVCAR-3 cells harboring PTEN and wild type PI3K preincubated for 2 hrs followed by insulin stimulation and measured immediately by Western blot analysis; format: cell-based; conditions: dose 0.001-10 µM
[14] = molecular target: Eukaryotic translation initiation factor 4E-binding protein 1 (Homo sapiens) (UniProt Q13541); test: Inhibition of 4E-BP1 phosphorylation at Ser 37/46 residues in serum deprived/insulin stimulated human OVCAR-3 cells harboring PTEN and wild type PI3K preincubated for 2 hrs followed by insulin stimulation and measured immediately by Western blot analysis; format: cell-based; conditions: dose 0.001-10 µM
[15] = system: OVCAR-3; test: (§4) Inhibition of S6K phosphorylation at 235/236 residues in serum deprived/insulin stimulated human OVCAR-3 cells harboring PTEN and wild type PI3K at 0.001 to 10 uM preincubated for 2 hrs followed by insulin stimulation and measured immediately by Western blot analysis; format: cell-based; conditions: dose 0.001-10 µM
[16] = system: OVCAR-3; test: as §4, with “S6K” for “S6K phosphorylation”, “PI3K assessed as inhibition of s6 substrate phosphorylation at […] residue” for “PI3K”; format: cell-based; conditions: dose 0.001-10 µM
[17] = system: Mus musculus; test: In vivo inhibition of 4E-BP1 phosphorylation at Ser37/46 residues in nu/nu CD-1 mouse xenografted with human GEO cells at 65 mg/kg administered for 12 days and measured 2 hrs post last dose by Western blot analysis; format: functional, organism-based; conditions: time 290.0 hrs
Outline: (§5)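 nu/nu CD-1 mice carrying s.c. GEO flank xenografts dosed 65 mg/kg for 12 days; tumors snap-frozen 2, 8, 24 h after dosing, homogenized in Triton X-100/HEPES pH 7.4 lysis buffer with phosphatase inhibitors; phospho and total 4E-BP1 (37/46), Akt (S473), S6 (235/236) quantified by Western blot; n=2.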

[18] = system: Mus musculus; test: In vivo inhibition of S6 phosphorylation at 235/236 residues in nu/nu CD-1 mouse xenografted with human GEO cells at 65 mg/kg administered for 12 days and measured 2 to 24 hrs post last dose by Western blot analysis; format: functional, organism-based; conditions: time 290-312 hrs; outline: as §5
[19] = Drug concentration in nu/nu CD-1 mouse plasma xenografted with human GEO cells at 65 mg/kg administered for 12 days and measured 8 hrs post last dose; format: ADME, organism-based
Outline: (§6)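 nu/nu CD-1 mice bearing s.c. right-flank GEO xenografts dosed at 65 mg/kg for 12 days; plasma drug level sampled at 2 or 8 h after last dose; median reported.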

[20] = Drug concentration in nu/nu CD-1 mouse plasma xenografted with human GEO cells at 65 mg/kg administered for 12 days and measured 2 hrs post last dose; format: ADME, organism-based; outline: as §6
[21] = system: GEO; test: Antitumor activity against human GEO cells xenografted in nu/nu CD-1 mouse assessed as slower tumor growth at 65 mg/kg administered once a day for 12 days and measured twice weekly; format: functional, organism-based; conditions: time 12.0 day
[22] = system: NCI-H292; test: Antitumor activity against human NCI-H292 cells xenografted in nu/nu CD-1 mouse assessed as tumor growth inhibition at 50 mg/kg qd administered for 21 days and measured twice weekly relative to control; format: functional; conditions: NCI-H292, 504 h, time 21 day, read-out: TGI; outline: as §1
[23] = system: NCI-H292; test: Antitumor activity against human NCI-H292 cells xenografted in nu/nu CD-1 mouse assessed as tumor growth inhibition at 50 mg/kg qd administered for 21 days in presence of sunitinib and measured twice weekly relative to control; format: functional; conditions: NCI-H292, 504 h, time 21 day, read-out: TGI; outline: as §1
[24] = system: NCI-H292; test: Antitumor activity against human NCI-H292 cells xenografted in nu/nu CD-1 mouse assessed as maximal tumor regression at 50 mg/kg qd administered for 21 days in presence of sunitinib and measured twice weekly relative to control; format: functional; conditions: time 21 day
[25] = system: OVCAR-5; test: Antitumor activity against human OVCAR-5 cells xenografted in nu/nu CD-1 mouse assessed as tumor growth inhibition at 50 mg/kg qd administered for 14 days and measured twice weekly relative to control; format: functional; conditions: OVCAR-5, 336 h, time 14 day, read-out: TGI; outline: as §1
[26] = system: OVCAR-5; test: Antitumor activity against human OVCAR-5 cells xenografted in nu/nu CD-1 mouse assessed as tumor growth inhibition at 50 mg/kg qd administered for 14 days in presence of sunitinib and measured twice weekly relative to control; format: functional; conditions: OVCAR-5, 336 h, time 14 day, read-out: TGI; outline: as §1
[27] = system: OVCAR-5; test: Antitumor activity against human OVCAR-5 cells xenografted in nu/nu CD-1 mouse assessed as maximal tumor regression at 50 mg/kg qd administered for 14 days in presence of sunitinib and measured twice weekly relative to control; format: functional; conditions: time 14 day
[28] = molecular target: T1, Serine/threonine-protein kinase mTOR; test: Inhibition of mTOR (unknown origin) assessed as reduction in 4E-BP1 phosphorylation by cell based assay
[29] = molecular target: Vascular endothelial growth factor receptor 2 (Homo sapiens, UniProt P35968); test: Inhibition of VEGFR2 phosphorylation (unknown origin) by cell based assay
[30] = molecular target: Epidermal growth factor receptor (Homo sapiens, UniProt P00533); test: Inhibition of EGFR phosphorylation (unknown origin) by cell based assay
[31] = molecular target: Ephrin type-A receptor 2 (Homo sapiens, UniProt P29317); test: Inhibition of EphA2 phosphorylation (unknown origin) by cell based assay
[32] = molecular target: Proto-oncogene tyrosine-protein kinase Src (Homo sapiens, UniProt P12931); test: Inhibition of SRC (unknown origin) assessed as reduction in phosphorylated FAK level by cell based assay
[33] = Inhibition of MAPK (unknown origin) signaling axis assessed as reduction in phosphorylated ERK1/2 level by cell based assay; conditions: Homo sapiens
[34] = system: Mus musculus; test: In vivo inhibition of AKT phosphorylation at Ser473 residues in nu/nu CD-1 mouse xenografted with human GEO cells at 65 mg/kg administered for 12 days and measured 2 to 24 hrs post last dose by Western blot analysis relative to control; conditions: time 290-312 hrs

Proto-oncogene tyrosine-protein kinase Src, sequence (P12931 2-536 limits assumed): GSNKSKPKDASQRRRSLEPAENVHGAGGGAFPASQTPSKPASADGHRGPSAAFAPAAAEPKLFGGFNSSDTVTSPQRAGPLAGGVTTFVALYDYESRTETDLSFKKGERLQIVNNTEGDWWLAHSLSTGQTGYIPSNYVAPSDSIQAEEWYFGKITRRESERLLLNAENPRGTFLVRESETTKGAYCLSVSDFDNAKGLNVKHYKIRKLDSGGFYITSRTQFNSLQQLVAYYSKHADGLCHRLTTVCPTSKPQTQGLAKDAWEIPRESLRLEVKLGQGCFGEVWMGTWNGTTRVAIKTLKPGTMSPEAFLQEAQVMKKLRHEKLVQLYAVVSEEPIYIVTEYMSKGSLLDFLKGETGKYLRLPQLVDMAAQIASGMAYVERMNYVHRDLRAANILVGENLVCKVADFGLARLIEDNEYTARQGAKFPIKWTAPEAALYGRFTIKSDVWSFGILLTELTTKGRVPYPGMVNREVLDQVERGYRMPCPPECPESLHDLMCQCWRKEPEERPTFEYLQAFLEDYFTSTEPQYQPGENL
Eukaryotic translation initiation factor 4E-binding protein 1 (Homo sapiens), sequence (Q13541 whole entry): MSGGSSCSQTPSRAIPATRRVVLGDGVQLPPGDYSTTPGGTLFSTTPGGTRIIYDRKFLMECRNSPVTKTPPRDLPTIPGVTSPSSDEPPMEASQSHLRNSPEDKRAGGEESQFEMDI
RAC-alpha serine/threonine-protein kinase (Homo sapiens), sequence (P31749 whole entry): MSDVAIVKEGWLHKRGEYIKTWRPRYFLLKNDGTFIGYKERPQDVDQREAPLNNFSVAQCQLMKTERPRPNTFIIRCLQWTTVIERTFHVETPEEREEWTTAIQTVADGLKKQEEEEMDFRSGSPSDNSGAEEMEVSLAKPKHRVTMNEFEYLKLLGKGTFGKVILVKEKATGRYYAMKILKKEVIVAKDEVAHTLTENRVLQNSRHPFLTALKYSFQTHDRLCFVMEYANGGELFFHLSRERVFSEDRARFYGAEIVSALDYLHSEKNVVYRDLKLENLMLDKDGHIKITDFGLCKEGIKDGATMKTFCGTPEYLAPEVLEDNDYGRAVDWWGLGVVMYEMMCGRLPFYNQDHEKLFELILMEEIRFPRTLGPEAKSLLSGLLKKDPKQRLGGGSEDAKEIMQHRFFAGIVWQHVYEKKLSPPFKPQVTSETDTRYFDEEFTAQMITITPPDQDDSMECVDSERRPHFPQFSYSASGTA
Phosphatidylinositol 4,5-bisphosphate 3-kinase catalytic subunit gamma isoform, sequence (P48736 whole entry, canonical isoform): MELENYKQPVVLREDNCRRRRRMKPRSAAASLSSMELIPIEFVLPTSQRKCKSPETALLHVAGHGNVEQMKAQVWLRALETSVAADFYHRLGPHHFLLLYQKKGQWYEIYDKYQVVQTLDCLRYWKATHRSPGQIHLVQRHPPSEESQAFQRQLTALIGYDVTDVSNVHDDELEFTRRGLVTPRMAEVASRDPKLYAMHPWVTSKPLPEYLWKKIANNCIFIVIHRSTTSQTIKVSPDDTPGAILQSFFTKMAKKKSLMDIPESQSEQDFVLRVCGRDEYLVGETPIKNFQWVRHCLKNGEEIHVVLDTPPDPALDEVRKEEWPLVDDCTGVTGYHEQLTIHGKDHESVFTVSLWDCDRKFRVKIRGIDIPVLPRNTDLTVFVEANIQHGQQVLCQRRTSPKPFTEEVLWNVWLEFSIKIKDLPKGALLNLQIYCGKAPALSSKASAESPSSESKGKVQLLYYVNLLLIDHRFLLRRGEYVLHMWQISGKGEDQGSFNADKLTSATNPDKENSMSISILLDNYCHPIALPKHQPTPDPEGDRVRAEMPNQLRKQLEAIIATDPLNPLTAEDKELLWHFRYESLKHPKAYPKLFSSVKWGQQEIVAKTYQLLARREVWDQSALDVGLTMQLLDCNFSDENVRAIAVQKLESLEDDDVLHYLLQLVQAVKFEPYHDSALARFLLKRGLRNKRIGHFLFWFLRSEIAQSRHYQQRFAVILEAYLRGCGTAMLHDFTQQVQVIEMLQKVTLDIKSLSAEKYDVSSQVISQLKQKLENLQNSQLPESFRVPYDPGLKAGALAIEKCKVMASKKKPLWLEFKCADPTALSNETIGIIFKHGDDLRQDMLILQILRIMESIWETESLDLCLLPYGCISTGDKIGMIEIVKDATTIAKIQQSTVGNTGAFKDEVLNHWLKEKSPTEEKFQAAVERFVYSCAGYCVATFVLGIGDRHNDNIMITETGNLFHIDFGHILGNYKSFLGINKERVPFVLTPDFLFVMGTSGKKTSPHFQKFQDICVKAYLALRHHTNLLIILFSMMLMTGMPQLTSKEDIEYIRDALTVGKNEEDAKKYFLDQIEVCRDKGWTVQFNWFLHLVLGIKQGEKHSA
Ephrin type-A receptor 2, sequence (P29317 whole entry): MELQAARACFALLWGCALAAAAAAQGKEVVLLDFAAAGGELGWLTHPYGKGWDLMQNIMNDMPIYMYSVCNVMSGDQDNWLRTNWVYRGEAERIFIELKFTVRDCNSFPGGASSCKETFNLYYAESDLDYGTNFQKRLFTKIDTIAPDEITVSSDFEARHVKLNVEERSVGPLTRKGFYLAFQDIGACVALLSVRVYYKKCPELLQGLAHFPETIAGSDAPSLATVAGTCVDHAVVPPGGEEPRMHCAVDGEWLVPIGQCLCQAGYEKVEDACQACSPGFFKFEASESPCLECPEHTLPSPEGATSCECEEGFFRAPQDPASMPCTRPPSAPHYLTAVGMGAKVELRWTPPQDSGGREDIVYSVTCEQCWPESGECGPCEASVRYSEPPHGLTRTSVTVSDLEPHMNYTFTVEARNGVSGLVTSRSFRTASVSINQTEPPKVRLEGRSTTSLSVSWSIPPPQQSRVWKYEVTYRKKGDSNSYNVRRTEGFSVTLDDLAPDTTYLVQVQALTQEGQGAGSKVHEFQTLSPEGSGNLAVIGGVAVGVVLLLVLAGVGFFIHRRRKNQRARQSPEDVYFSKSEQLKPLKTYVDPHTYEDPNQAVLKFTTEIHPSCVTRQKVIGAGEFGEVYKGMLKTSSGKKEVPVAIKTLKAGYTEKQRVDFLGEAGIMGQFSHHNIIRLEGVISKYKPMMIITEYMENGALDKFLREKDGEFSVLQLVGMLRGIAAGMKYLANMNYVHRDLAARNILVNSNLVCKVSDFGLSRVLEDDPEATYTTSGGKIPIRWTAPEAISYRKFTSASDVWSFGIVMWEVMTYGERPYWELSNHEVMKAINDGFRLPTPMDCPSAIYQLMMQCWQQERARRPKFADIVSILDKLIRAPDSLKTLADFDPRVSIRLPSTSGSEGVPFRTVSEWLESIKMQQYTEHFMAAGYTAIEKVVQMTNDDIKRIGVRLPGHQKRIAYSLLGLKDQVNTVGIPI
Phosphatidylinositol 4,5-bisphosphate 3-kinase catalytic subunit beta isoform, sequence (P42338 whole entry, canonical isoform): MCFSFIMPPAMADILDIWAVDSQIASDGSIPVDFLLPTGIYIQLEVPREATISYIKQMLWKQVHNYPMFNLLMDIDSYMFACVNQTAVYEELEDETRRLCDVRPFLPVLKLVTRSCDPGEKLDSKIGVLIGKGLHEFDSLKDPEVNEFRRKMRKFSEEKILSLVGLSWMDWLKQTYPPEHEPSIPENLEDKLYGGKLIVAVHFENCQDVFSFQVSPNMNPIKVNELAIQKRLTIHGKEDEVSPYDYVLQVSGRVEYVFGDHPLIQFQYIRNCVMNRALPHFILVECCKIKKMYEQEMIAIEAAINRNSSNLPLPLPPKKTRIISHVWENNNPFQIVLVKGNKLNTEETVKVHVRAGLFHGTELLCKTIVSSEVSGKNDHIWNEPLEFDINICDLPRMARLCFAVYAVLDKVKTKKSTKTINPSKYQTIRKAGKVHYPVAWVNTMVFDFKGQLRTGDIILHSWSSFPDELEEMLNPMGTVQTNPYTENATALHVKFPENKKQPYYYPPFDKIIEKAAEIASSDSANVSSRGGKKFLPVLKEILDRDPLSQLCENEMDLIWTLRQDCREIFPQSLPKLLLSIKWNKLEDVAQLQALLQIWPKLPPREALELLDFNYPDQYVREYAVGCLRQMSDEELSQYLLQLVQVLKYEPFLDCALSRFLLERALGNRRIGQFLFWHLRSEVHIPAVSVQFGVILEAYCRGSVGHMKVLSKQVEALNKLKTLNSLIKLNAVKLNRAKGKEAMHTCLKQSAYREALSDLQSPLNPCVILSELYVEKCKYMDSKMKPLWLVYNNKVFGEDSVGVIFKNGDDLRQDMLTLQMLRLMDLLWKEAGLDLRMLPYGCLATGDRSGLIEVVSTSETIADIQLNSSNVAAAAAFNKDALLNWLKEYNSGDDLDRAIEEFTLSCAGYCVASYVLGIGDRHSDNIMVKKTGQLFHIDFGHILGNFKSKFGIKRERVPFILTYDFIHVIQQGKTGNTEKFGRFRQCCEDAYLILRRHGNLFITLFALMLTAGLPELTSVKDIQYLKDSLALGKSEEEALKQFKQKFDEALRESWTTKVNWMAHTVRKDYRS

CCN(CC)CCNC(=O)c1c(C)[nH]c(/C=C2\C(=O)Nc3ccc(F)cc32)c1C [SUNITINIB] gave an inhibition in vivo at 40 mg/kg [1] of 47%, an inhibition in vivo at 40 mg/kg [2] of 100% and an Activity [3] of 59%. The inhibition in vivo at 40 mg/kg [4] was 68%, the inhibition in vivo at 40 mg/kg [5] was 100% and the Activity [6] was 38%.

With COc1cccc2cc(-c3nc([C@H]4CC[C@H](C(=O)O)CC4)n4ncnc(N)c34)[nH]c12 [OSI-027] the IC50 [7] was 0.022 µM, the IC50 [8] was 0.065 µM and the IC50 [9] was 0.004 µM. For the same compound, the IC50 [10] was over 30 µM, the IC50 [11] was 0.42 µM and the inhibition [12] was “Dose-Dependent Effect”. The inhibition [13] was “Dose-Dependent Effect”, the inhibition [14] was “Dose-Dependent Effect” and the inhibition [15] was “Active”. For the same compound, the inhibition [16] was “Active”, the inhibition [17] was “Active” and the inhibition [18] was “Active”. The concentration at 296 h [19] was 14.9 µM, the concentration at 290 h [20] was 21.3 µM and the Activity [21] was “Active”. The inhibition in vivo at 50 mg/kg [22] was 61%, the inhibition in vivo at 50 mg/kg [23] was 100% and the Activity [24] was 59%. For the same compound, the inhibition in vivo at 50 mg/kg [25] was 55%, the inhibition in vivo at 50 mg/kg [26] was 100% and the Activity [27] was 38%. For the same compound, the IC50 [28] was 1 µM, the IC50 [29] was over 40 µM and the IC50 [30] was over 40 µM. For the same compound, the IC50 [31] was over 40 µM, the IC50 [32] was over 40 µM and the IC50 [33] was over 20 µM. For the same compound, the inhibition [34] was “Active”.
